Results on one molecule are retold here after ChEMBL document CHEMBL4330143, “Maximizing ER-α Degradation Maximizes Activity in a Tamoxifen-Resistant Breast Cancer Model: Identification of GDC-0927” (ACS Med Chem Lett, 2019).

One may read the Cmax as the highest concentration seen after dosing. A word on the pIC50: it is the negative decadic logarithm of the IC50, by convention in mol/L. A high value points to a small IC50. For orientation: AUC means the area under the concentration-time curve, a measure of exposure.

pIC50: −log10 of the molar value. The source made the active and inactive calls. The calls are words filed in the database; no cut-off is given here.

Series [1] is described as follows: Cmax in nude mouse xenografted with tamoxifen-resistant human MCF7 cells at 100 mg/kg, po daily for 28 days measured on day 28 post last dose. Type of series: ADME, organism-based. On the set-up: dose 100 mg/kg, route oral. The conditions noted are these: in vivo. Summed up:
(§1)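 Tamoxifen-resistant MCF-7 xenograft mice carrying subcutaneous 0.72 mg estradiol pellets. Plasma pharmacokinetics sampled on day 28 of the study, at take-down.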
(In xenograft studies the graft and the host belong to different species.)

Series [2] can be described thus: Unbound AUC (0 to 24 hrs) in nude mouse xenografted with tamoxifen-resistant human MCF7 cells at 100 mg/kg, po daily for 28 days measured on day 28 post last dose. Type of series: ADME, organism-based. To be noted: in vivo. In short, it runs like this: as §1
Series [3] in a line: Unbound Cmax in nude mouse xenografted with tamoxifen-resistant human MCF7 cells at 100 mg/kg, po daily for 28 days measured on day 28 post last dose. Type of series: ADME, organism-based. The conditions noted are these: in vivo, 672 h. In short, it runs like this: as §1
Series [4] deals with Mus musculus. Description: In vivo induction of ERalpha degradation in tumor of nude mouse xenografted with tamoxifen-resistant human MCF7 cells at 100 mg/kg, po daily for 28 days measured on day 28 post last dose. Type of series: functional, organism-based. Summed up:
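Tamoxifen-resistant MCF-7 tumours grown subcutaneously in mice, with estradiol supplied from subcutaneous 0.72 mg estradiol pellets.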

Series [5] concerns the target Sodium-dependent dopamine transporter (Homo sapiens, UniProt Q01959). Kind of series: Inhibition of dopamine transporter (unknown origin). Summed up: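 Cell-based functional follow-up assay, done after hits in a radioligand binding panel run under protein-free conditions. Value reported as IC50.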
Series [6] concerns Rattus norvegicus. Description: In vivo inverse agonist activity at ERalpha in CD-IGS rat assessed as decrease in uterine weight at 10 mg/kg, po for 3 consecutive days measured at 24 hrs post last dose. Type of series: functional, organism-based. In short, it runs like this:
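Rat uterine wet weight assay run in agonist mode, with no ethynyl estradiol added. Oral dosing at 10 mg/kg for 3 days. Uterine weights compared with those of vehicle-treated animals.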

Series [7] in a line: AUC in rat at 10 mg/kg, po daily for 3 days measured on day 3 post last dose. Type of series: ADME, organism-based. To be noted: in vivo.
Series [8] addresses T1, Progesterone receptor (Homo sapiens) (UniProt P06401).
T1 sequence (whole entry): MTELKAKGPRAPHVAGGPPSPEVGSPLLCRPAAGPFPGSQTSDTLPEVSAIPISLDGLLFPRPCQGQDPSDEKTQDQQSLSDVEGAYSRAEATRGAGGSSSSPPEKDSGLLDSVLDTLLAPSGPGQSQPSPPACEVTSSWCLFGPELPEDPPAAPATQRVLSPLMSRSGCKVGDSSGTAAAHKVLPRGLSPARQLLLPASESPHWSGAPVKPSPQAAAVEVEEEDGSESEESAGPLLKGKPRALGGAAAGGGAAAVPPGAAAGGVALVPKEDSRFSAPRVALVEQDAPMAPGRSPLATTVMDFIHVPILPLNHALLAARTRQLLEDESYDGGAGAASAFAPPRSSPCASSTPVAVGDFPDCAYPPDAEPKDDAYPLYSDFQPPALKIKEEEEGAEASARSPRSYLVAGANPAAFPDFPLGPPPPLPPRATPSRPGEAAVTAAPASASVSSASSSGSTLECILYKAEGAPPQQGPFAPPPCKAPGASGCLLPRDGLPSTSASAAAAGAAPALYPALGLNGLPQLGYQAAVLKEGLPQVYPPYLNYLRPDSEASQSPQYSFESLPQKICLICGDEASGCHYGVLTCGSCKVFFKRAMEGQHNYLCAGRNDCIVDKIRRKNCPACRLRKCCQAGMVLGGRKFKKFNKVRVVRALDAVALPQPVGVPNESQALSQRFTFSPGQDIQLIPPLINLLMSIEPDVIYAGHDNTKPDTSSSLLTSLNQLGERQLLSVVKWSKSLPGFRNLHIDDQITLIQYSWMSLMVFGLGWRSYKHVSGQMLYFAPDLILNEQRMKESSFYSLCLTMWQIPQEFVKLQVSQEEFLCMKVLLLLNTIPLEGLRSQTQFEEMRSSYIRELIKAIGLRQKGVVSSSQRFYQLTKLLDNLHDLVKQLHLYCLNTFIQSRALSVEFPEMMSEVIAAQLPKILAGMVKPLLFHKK
Description: Agonist activity at PR-B (unknown origin) by transcriptional reporter assay. Background: A reporter such as luciferase makes a cellular process visible.

Series [9] addresses T2, Mineralocorticoid receptor (Homo sapiens) (UniProt P08235).
T2 sequence (whole entry): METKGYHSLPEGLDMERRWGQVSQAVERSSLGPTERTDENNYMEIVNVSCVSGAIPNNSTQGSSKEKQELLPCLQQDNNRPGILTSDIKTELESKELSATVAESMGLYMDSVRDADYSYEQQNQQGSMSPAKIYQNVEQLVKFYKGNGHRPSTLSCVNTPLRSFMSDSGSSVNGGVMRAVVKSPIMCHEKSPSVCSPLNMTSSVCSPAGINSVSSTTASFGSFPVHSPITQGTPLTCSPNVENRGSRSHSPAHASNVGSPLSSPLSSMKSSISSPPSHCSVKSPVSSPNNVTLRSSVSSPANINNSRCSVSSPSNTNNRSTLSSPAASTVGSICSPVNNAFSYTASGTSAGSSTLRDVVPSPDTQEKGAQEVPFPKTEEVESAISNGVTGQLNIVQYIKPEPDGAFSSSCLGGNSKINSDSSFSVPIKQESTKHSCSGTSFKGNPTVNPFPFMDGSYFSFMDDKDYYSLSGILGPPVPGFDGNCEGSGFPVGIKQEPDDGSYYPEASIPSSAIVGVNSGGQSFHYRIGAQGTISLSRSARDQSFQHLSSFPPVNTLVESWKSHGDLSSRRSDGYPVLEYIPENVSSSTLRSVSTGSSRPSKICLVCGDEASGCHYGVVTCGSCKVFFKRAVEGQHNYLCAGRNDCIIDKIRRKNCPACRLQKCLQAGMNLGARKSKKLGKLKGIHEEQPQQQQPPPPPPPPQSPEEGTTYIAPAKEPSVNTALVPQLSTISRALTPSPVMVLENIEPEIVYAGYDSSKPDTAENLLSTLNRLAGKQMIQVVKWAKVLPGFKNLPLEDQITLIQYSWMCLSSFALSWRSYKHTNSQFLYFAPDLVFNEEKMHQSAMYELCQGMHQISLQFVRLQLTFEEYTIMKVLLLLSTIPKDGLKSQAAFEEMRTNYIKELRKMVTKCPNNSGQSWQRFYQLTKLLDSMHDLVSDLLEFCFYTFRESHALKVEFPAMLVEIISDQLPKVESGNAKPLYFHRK
Kind of series: Agonist activity at MR (unknown origin) by transcriptional reporter assay.

Series [10] concerns the target Cytochrome P450 2D6 (Homo sapiens, UniProt P10635). Kind of series: Competitive inhibition of CYP2D6 (unknown origin). Type of series: ADME.
Series [11] in a line: Unbound fraction in mouse plasma. Type of series: ADME, cell-free.

Chain of Cytochrome P450 2D6 (P10635 whole entry): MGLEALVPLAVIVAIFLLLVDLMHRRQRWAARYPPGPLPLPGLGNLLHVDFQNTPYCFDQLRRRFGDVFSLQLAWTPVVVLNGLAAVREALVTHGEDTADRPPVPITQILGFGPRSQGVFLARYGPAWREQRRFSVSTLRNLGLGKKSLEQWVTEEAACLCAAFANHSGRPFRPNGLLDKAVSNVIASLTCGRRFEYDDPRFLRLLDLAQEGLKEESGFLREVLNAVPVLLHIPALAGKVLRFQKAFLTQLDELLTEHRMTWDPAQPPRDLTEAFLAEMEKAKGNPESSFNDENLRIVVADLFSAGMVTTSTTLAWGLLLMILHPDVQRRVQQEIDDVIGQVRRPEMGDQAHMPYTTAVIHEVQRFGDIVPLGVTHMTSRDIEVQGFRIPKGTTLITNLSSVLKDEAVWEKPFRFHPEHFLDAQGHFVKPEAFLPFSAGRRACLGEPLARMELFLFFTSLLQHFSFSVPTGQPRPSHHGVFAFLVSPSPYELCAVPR
Chain of Sodium-dependent dopamine transporter (Q01959 whole entry): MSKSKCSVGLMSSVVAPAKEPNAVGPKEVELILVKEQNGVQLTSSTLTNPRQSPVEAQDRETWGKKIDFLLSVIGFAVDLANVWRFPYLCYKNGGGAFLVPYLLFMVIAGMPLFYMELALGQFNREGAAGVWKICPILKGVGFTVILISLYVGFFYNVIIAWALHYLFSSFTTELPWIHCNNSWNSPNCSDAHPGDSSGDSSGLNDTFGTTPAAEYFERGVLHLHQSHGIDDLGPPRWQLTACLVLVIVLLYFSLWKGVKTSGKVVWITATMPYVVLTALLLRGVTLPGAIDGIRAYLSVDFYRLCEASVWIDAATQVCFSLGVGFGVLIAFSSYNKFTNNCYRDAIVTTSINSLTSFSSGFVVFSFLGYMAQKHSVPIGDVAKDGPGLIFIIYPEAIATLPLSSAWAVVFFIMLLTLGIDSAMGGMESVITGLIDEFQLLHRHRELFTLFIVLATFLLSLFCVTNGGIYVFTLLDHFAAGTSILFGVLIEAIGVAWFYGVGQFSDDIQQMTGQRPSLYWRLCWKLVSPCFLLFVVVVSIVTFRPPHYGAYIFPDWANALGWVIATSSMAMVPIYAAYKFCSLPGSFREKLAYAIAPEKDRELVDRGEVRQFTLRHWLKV

In series [1], `CC1=C(c2cccc(O)c2)[C@H](c2ccc(OCCN3CC(CF)C3)cc2)Oc2ccc(O)cc21` came in with a Cmax of 950 ng/mL. For the same molecule, the fAUC in [2] turned out to be 130 ng·h/mL. Further, the fCmax in series [3] worked out at 0.018 µg/mL. Also, the outcome in series [4] and in series [6] was Active. The results for the negative logarithm of the IC50 (pIC50) in series [5] and in series [10] were 6.41 and below 5.00, respectively. For the same molecule, the AUC at 72 h in series [7] was found to be 160 ng·h/mL. Besides, the result in [8] and in series [9] was inactive. This molecule returned a Fu in [11] of 1.9%.
